Results taken from ChEMBL document CHEMBL1125754, “Synthesis and antiviral activity of 9-alkoxypurines. 2. 9-(2,3-Dihydroxypropoxy)-, 9-(3,4-dihydroxybutoxy)-, and 9-(1,4-dihydroxybut-2-oxy)purines” (J Med Chem, 1991).

Key:
Human alphaherpesvirus 1 = assay: Compound was tested for its antiviral activity against HSV-1 (SC16) using plaque reduction assay.; assay type: functional, organism-based
Summary of the method: (§1)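 MRC-5 cell monolayers were infected with about 50 PFU of virus. Compounds were present at various concentrations for the whole incubation; stocks were 10 mg/mL in Me2SO, diluted in culture medium. IC50 is the concentration that cut plaque count to 50% of untreated controls.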

Human alphaherpesvirus 2 [1] = assay: Compound was tested for its antiviral activity against HSV-2 (MS) using plaque reduction assay.; assay type: functional, organism-based; summary of the method: as §1
Human alphaherpesvirus 3 [2] = assay: Compound was tested for its antiviral activity against VZV (Ellen) using plaque reduction assay.; assay type: functional, organism-based; summary of the method: as §1
Human alphaherpesvirus 3 [3] = assay: Compound was tested for its antiviral activity against VZV(Ellen) using plaque reduction assay.
Human alphaherpesvirus 2 [4] = assay: Compound was tested for its antiviral activity against HSV-2(MS) using plaque reduction assay.; assay type: functional, organism-based; summary of the method: as §1

| Structure (SMILES) | IC50 (Human alphaherpesvirus 1) [µM] | IC50 (Human alphaherpesvirus 2 [1]) [µM] | IC50 (Human alphaherpesvirus 3 [2]) [µM] | IC50 (Human alphaherpesvirus 3 [3]) [µM] | IC50 (Human alphaherpesvirus 2 [4]) [µM] |
| --- | --- | --- | --- | --- | --- |
| Nc1nc(O)c2ncn(OC[C@H](O)CO)c2n1 | > 415 | > 415 | > 415 |  |  |
| Nc1nc(O)c2ncn(OCCC(O)CO)c2n1 (centres undefined) | > 390 | > 390 | > 390 |  |  |
| Nc1nc(O)c2ncn(O[C@@H](CO)CCO)c2n1 | 390 | > 390 | > 390 |  |  |
| Nc1nc(O)c2ncn(O[C@H](CO)CCO)c2n1 | 36 | > 390 | 8.3 |  |  |
| Nc1nc(O)c2ncn(OC(CO)CCO)c2n1 (centres undefined) | 43 | > 390 | 30 |  |  |
| Nc1nc(O)c2ncn(OCC(O)CO)c2n1 (centres undefined) | 7.9 | 2.8 | 154 |  |  |
| Nc1nc(O)c2ncn(OC[C@@H](O)CO)c2n1 | 2.7 | 0.46 | 62 |  |  |
| Nc1nc2c(ncn2COCCO)c(=O)[nH]1 [ACYCLOVIR] | 4.8 |  |  | 15 | 1.2 |
